In ChEMBL document CHEMBL1134075, “Synthesis and hydrolytic stability studies of albendazole carrier prodrugs” (Bioorg Med Chem Lett, 2001) one finds half-life, k and logP data, which are given here for seven compounds.

A short description of data set [1]: Half life of the in human plasma. The format is ADME, cell-free. The procedure, abridged:
(§1)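 Incubation at 37 °C in 80% human plasma, initial 4×10^-4 M (1% methanol). Plasma samples withdrawn at various times were extracted on a C18 cartridge, and appearance of albendazole was followed by HPLC. First-order k_obs came from the slope of log % formed albendazole versus time, and t1/2 = 0.693/k_obs. Mean ± SD.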

The nature of data set [2]: First order rate constant, k was determined in human plasma. The data set is classed as ADME, cell-free. The procedure, abridged:
as §1

Data set [3] can be described thus: First order rate constant, k was determined in pig liver Esterase. The data set is classed as ADME, tissue-based, Sus scrofa. The procedure, abridged: (§2)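 Pig liver esterase used in place of plasma, at 37 °C with initial 4×10^-4 M (1% methanol). Samples were C18-extracted over time and albendazole formation was tracked by HPLC. k_obs was taken from the slope of log % formed albendazole versus time, and t1/2 = 0.693/k_obs. Mean ± SD.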

Data set [4] in a line: Half life of the in pig liver Esterase. The format is ADME, Sus scrofa. The procedure, abridged: as §2
The nature of data set [5]: Partition coefficient (logP). The data set is classed as physicochemical. The settings on record: octanol/water. The procedure, abridged:
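Determined by RP-HPLC. log K = log[(tr − t0)/t0], with t0 the elution time of methanol. log K0 at 0% methanol was obtained by linear regression of log K versus percent methanol, using standards.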

A short description of data set [6]: Half life of the at pH 5.0. The data set is classed as ADME. The procedure, abridged:
(§3)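 Buffer hydrolysis at 37 °C in HCl, acetate, phosphate or borate buffers. Methanolic stock was added to preheated buffer in screw-capped tubes, giving about 4×10^-4 M final (1% methanol). Samples were taken at intervals and chromatographed immediately by HPLC. First-order k_obs came from the slope of log % formed albendazole versus time, and t1/2 = 0.693/k_obs.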

A short description of data set [7]: Half life of the at pH 7.4. The format is ADME. The procedure, abridged: as §3
Data set [8] can be described thus: First order rate constant, k was determined at pH 1. The data set is classed as ADME. In short, it runs like this: as §3
Data set [9] is described as follows: First order rate constant, k was determined at pH 2. The data set is classed as ADME. The procedure, abridged: as §3
Data set [10] can be described thus: First order rate constant, k was determined at pH 3. The data set is classed as ADME. In short, it runs like this:
as §3

A short description of data set [11]: First order rate constant, k was determined at pH 4. The format is ADME. The procedure, abridged: as §3
The nature of data set [12]: First order rate constant, k was determined at pH 5. The format is ADME. The procedure, abridged:
as §3

Data set [13] can be described thus: First order rate constant, k was determined at pH 5.0. The format is ADME. The procedure, abridged:
as §3

A short description of data set [14]: First order rate constant, k was determined at pH 6. The data set is classed as ADME. The procedure, abridged:
as §3

A short description of data set [15]: First order rate constant, k was determined at pH 8. The data set is classed as ADME. In short, it runs like this: as §3
A short description of data set [16]: First order rate constant, k was determined at pH 9. The format is ADME. In short, it runs like this: as §3
A short description of data set [17]: First order rate constant, k was determined at pH 7.4. The format is ADME. In short, it runs like this: as §3

The term half-life denotes how long it takes for the measured level to halve. High values mean slow decline, low ones rapid decline. Broadly, the logP is a log measure of how a compound divides between an organic and an aqueous phase. As for `CCCSc1ccc2c(c1)nc(NC(=O)OC)n2COC(=O)c1ccc(N)cc1.Cl`, the half-life in [1] stood at 0.929 h; in [4] it was 0.755 h; in data set [6] it was 3.84 h; in data set [7], 2.05 h. In addition, the k is 12.43 10e-3 min-1 in data set [2]; 15.29 10e-3 min-1 in [3]; 0.3203 min⁻¹ in [8]; 0.2826 min⁻¹ in data set [9]; 0.0323 min⁻¹ in data set [10]; 0.0087 min⁻¹ in data set [11]. The k is 0.003 min⁻¹ in [12]; 3.01 10e-3 min-1 in data set [13]; 0.0036 min⁻¹ in data set [14]; 1.8066 min⁻¹ in data set [15]; 8 min⁻¹ in data set [16]. The logP in data set [5] amounted to 2.91.
`CCCSc1ccc2c(c1)nc(NC(=O)OC)n2C(C)=O` gave a logP in [5] of 2.82.
Same read-out and setting: under `CCCSc1ccc2nc(NC(=O)OC)[nH]c2c1` [ALBENDAZOLE] stands 3.07; under `CCCSc1ccc2c(c1)nc(NC(=O)OC)n2C(=O)CC`, 3.17.
On to `CCCSc1ccc2nc(NC(=O)OC)n(C(=O)OCC)c2c1`, for which the half-life in data set [1] amounted to 0.12 h; in [4] it was 0.117 h; in data set [6], 2.74 h; in [7] it was 2 h. The k in [2] is listed as 96.33 10e-3 min-1; in data set [3], 99.14 10e-3 min-1; in [13], 4.21 10e-3 min-1; in data set [17], 5.78 10e-3 min-1. This compound came in with a logP in data set [5] of 3.19.
`CCCSc1ccc2c(c1)nc(NC(=O)OC)n2C(=O)OCC`: the half-life in data set [1] amounted to 0.139 h; in data set [4], 0.115 h; in data set [6], 5.27 h; in data set [7] it was 2.02 h. For the same compound, the k in [2] was 83.29 10e-3 min-1; in data set [3] it was 100.14 10e-3 min-1; in data set [13] it was 2.19 10e-3 min-1; in [17], 5.73 10e-3 min-1. This compound also yielded a logP in data set [5] of 3.92.
`CCCSc1ccc2c(c1)nc(NC(=O)OC)n2C(=O)CCC` had a logP in [5] of 3.92.
